From PubChem BioAssay
S1P3 agonist: human S1P3 receptor agonists, primary screen, cell-based, primary and confirmation, NFAT-BLA reporter. Sphingosine 1-phosphate receptor 3 (Homo sapiens), Q99500. S1P3 NFAT-BLA reporter cells, agonism, FRET ratio; relative to 1 µM S1P, basal subtracted. activation, % at 4.5 µM. 60,000 tested, 0.1% active. AID 373, 2006;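 active means activation above the screen-wide mean plus 3 SD, cut at about 4.5% in these data, passing the limit was not always enough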
Target sequence (Q99500 whole entry, looked up): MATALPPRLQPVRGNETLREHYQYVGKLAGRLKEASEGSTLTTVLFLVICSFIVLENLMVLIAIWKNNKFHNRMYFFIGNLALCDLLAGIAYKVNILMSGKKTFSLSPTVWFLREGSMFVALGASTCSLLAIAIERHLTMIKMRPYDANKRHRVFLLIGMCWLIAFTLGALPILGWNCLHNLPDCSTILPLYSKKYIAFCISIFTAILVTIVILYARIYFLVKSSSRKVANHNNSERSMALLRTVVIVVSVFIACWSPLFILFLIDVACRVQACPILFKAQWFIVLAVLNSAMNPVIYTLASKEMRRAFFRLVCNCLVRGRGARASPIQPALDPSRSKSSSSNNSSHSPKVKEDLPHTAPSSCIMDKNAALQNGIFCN
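material = human S1P3 NFAT-BLA reporter CHO cells | schedule = 4 h compound at 37 °C, 2 h substrate at RT | measured by = fluorescent BLA substrate, ex 405 nm, em 460/535 nm ratio | controls = 1 µM S1P reference | replication = primary once, confirmation triplicate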
M1 ag: M1 muscarinic receptor agonists, primary screen, CHO-M1 cells, Fluo-4 calcium, agonist mode. Muscarinic acetylcholine receptor M1. Fluo-4 calcium fluorescence; hits give high values. B-score at 10 µM. 64,000 tested, 3% active;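 active means fluorescence rise, raw or as B-score row- and column-corrected plate score, outside the 99.7% band of its plate's samples, either direction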
D1 mod: D1 CRE-luciferase signal change, two-sided – cell-based, HEK293 D1, dopamine EC30, D1 allosteric modulator project, primary screen; B-score at 10 µM; D(1A) dopamine receptor (Homo sapiens), P21728; dopamine EC30 potentiation; actives deviate in either direction; 58,000 tested, 5.9% active; AID 641, 2007;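 active means luminescence count or its row- and column-corrected plate score outside the 99.7% band of the plate's sample wells, on either side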
S1P1 ag-PAM: S1P1 agonists and agonism potentiators, primary screen, cell-based, primary and confirmation screens, CRE-bla reporter. Sphingosine 1-phosphate receptor 1 (Homo sapiens), P21453. S1P1 CRE-bla cells, forskolin, beta-lactamase FRET, potentiator mode; S1P1 agonist co-added at EC20, 2 nM; 100% = saturating reference agonist, 0% = basal. 56,000 tested, 0.57% active. activation, % at 9.5 µM. AID 449, 2006;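 active means activation above a cutoff set at the mean activation of all tested compounds plus 3 SD, cut at about 54% in these data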;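 further: forskolin at 4 µM as EC80 and the EC20 agonist is SEW2871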
M1 antag: antagonists of rat M1 muscarinic receptor; Muscarinic acetylcholine receptor M1 (Rattus norvegicus), P08482; CHO-M1 cells, Fluo-4 calcium, ACh EC80 antagonist mode; hits give low values; B-score at 10 µM; 64,000 tested, 3.4% active; AID 628, 2007;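 active means calcium fluorescence response, raw or row-and-column corrected B-score, differing from the plate sample mean either way at a set confidence level, mostly lower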
M1 antag conf: rat M1 muscarinic receptor antagonists, confirmation, CHO cells, Fluo-4 calcium, duplicate; shares compounds with M1 antag; ACh EC80 antagonism; hits give low values; calcium response (max-min fluorescence) at 10 µM; 1,700 tested, 43% active; AID 677, 2007;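 active means calcium response below the same-plate mean of wells given acetylcholine alone at its 80%-effect dose, minus 3 SD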
mGluR4 antag: human mGluR4 response to M1 antagonist hits, M1 allosteric modulator project, cell-based, antagonist mode, secondary assay 1; 1,700 tested, 0.9% active; shares compounds with M1 antag; fluorescence response (max-min) at 10 µM; CHO-mGluR4 calcium flux, Fluo-4 fluorescence, glutamate EC80; hits give low values;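 active means fluorescence response below the plate's average for near-maximal glutamate wells, less 3 SD of those wells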;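 further: raw unnormalized fluorescence span taken in the window right after glutamate addition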
D1 PAM confirm: D1 receptor positive allosteric modulators, retest, confirmation, cell-based, HEK293 D1, CRE-luciferase, duplicate; dopamine EC30 potentiation; hits give high values; shares compounds with D1 mod; luminescence at 10 µM; 2,200 tested, 88% active;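 active means luminescence in either of two replicates above the same-plate mean plus 3 SD of the low-dose dopamine control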
D1 no dopamine: D1 receptor agonism without dopamine, confirmation, mechanism study for D1 allosteric modulator project, cell-based, HEK293 D1, CRE-luciferase, secondary assay 1 | luminescence at 10 µM | shares compounds with D1 mod | AID 646, 2007 | luminescence, no dopamine; hits give high values | 1,900 tested, 0.8% active; in the data active means luminescence above about 3900
Isoprot counter: isoproterenol response counter-screen activity for D1 modulators; calls only at 10 µM; shares compounds with D1 mod; AID 647; HEK293 D1 CRE-luciferase, isoproterenol EC30 counter-screen; 2,200 tested, 63% active;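 active means luminescence in either replicate above plate mean of wells with a partly effective reference agonist dose plus 3 SD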;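 further: isoproterenol raises cAMP through native beta-adrenoceptor Gs so signal bypasses D1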
Each line names hits and unclear results; the compound was inactive in the other large screens (follow-up assays come after a bar, where shown). Compounds with a hit are over-represented: about 11% of the library has one in this group of screens.

O=c1[nH]c2ccccc2c(=O)n1-c1cccc(Cl)c1	D1 mod 9.16 | D1 PAM confirm 10464 | D1 no dopamine inactive | Isoprot counter active
C=CCn1c(O)c(C(C)=NCc2cc(OC)cc(OC)c2)c(=O)[nH]c1=O	D1 mod 3.2 | D1 PAM confirm 9872 | D1 no dopamine inactive | Isoprot counter active
COC(=O)N(c1ccccc1)P1(=S)OCCO1	D1 mod 5.31 | D1 PAM confirm 11592 | D1 no dopamine inactive | Isoprot counter active
COc1ccc(-n2c(O)c(C(C)=NC3CC3)c(=O)[nH]c2=O)cc1	none
CCC(C)NC(=O)c1c(N)n(CCCOC)c2nc3ccccc3nc12 (stereo not drawn)	D1 mod 5.09 | D1 PAM confirm 9844 | D1 no dopamine inactive | Isoprot counter active
O=C(CCCOc1ccc(Cl)cc1Cl)N1CCC2(CC1)OCCO2	D1 mod 6.6 | D1 PAM confirm 8848 | D1 no dopamine inactive | Isoprot counter active
CCCCn1c(O)c(C(C)=NCc2ccc(F)cc2)c(=O)[nH]c1=O	D1 mod 4 | D1 PAM confirm 10964 | D1 no dopamine inactive | Isoprot counter inactive
CCOC(=O)c1c(N)n(CCN2CCCCC2)c2nc3ccccc3nc12	none
O=P1(Nc2cccnc2)COc2ccccc2OC1	none (no result: D1 mod)
Cc1ccc(CN2CC3CC(C2)c2cccc(=O)n2C3)cc1 (stereo not drawn)	D1 mod 3.33 | D1 PAM confirm inactive | D1 no dopamine inactive | Isoprot counter inactive
CCOC(=O)c1c(C)n(Cc2ccccc2)c2ccc(OCC(O)CN3C(=O)CNC3=O)cc12 (stereo not drawn)	D1 mod 10.1 | D1 PAM confirm 22384 | D1 no dopamine inactive | Isoprot counter active
CCC(=NCc1ccco1)c1c(O)[nH]c(=O)[nH]c1=O	D1 mod 8.61 | D1 PAM confirm 16800 | Isoprot counter active
CCC(=NCCCN(CC)CC)c1c(O)n(-c2ccccc2)c(=O)[nH]c1=O	none
CCOc1cc2[nH]c(=S)n(CCCC(=O)N3CCC4(CC3)OCCO4)c(=O)c2cc1OCC	none (no result: S1P3 agonist, S1P1 ag-PAM)
CCCCn1c(O)c(C(CC)=NCCc2ccccc2)c(=O)[nH]c1=O	D1 mod 6.28 | D1 PAM confirm 8912 | D1 no dopamine inactive | Isoprot counter active
CCCNS(=O)(=O)c1ccc(OCC(=O)N2CCN(Cc3ccccc3)CC2)cc1	none
Cc1oc(-c2ccccc2F)nc1CS(=O)CC(=O)N1CCC2(CC1)OCCO2 (stereo not drawn)	none
CCCCn1c(O)c(C(CC)=NCCN2CCCCC2)c(=O)[nH]c1=O	none
COCCCn1c(N)c(C(=O)OC(C)COC)c2nc3ccccc3nc21 (stereo not drawn)	D1 mod 5.55 | D1 PAM confirm 8820 | D1 no dopamine inactive | Isoprot counter inactive
O=c1cccc2n1CC1CC2CN(Cc2c(Cl)cccc2Cl)C1 (stereo not drawn)	none (no result: S1P1 ag-PAM)
NCC1(c2ccc3c(c2)OCCO3)CCCC1	none
CCOC(=O)c1c(C)n(Cc2ccco2)c2ccc(O)cc12	none (no result: S1P1 ag-PAM)
CCOC(=O)N(c1ccccc1)P1(=S)OCC(C)O1 (stereo not drawn)	none (no result: M1 ag, D1 mod, M1 antag)
CCCCOCCCn1c(N)c(C(=O)OC(C)COC)c2nc3ccccc3nc21 (stereo not drawn)	D1 mod 6.75 | D1 PAM confirm 11516 | D1 no dopamine inactive | Isoprot counter active
CCOC(=O)N(c1ccccc1)P1(=S)OCCO1	D1 mod 7.42 | D1 PAM confirm 19704 | D1 no dopamine inactive | Isoprot counter active
CCCCCCn1c(=O)c(C(=O)Nc2c(C)n(C)n(-c3ccccc3)c2=O)c(O)c2ccccc21	M1 antag -8.01 | M1 antag conf 167 | mGluR4 antag inactive
COC(=O)c1ccc(CN2CCN(Cc3ccccc3)CC2)cc1	M1 antag -3.06 | M1 antag conf 428 | mGluR4 antag inactive
O/N=C1\CCC2CN(C3CCCCC3)CC2C1 (stereo not drawn)	none
CN1C2CCC1CC(OC(=O)c1ccc(Cl)cc1)C2 (stereo not drawn)	M1 antag -19.5 | M1 antag conf 60.6 | mGluR4 antag inactive
NCCc1ccc(O)cc1	D1 mod 5.06 | D1 PAM confirm 7676 | D1 no dopamine 17832 | Isoprot counter active
CCCCCn1c(=O)c(C(=O)Nc2ccncc2)c(O)c2ccccc21	none
C=CCn1c(O)c(C(C)=NCc2cccnc2)c(=O)[nH]c1=O	none
CCOC(=O)c1ccc(NC(=O)C2C3C=CC(O3)C2C(=O)O)cc1 (stereo not drawn)	none
COc1cccc(-c2nc(CS(=O)CC(=O)N3CCC4(CC3)OCCO4)c(C)o2)c1 (stereo not drawn)	none
COc1cccc(-c2cc(C(F)(F)F)n3nc(C(=O)N4CCC5(CC4)OCCO5)cc3n2)c1	D1 mod 2.36 | D1 PAM confirm 9588 | Isoprot counter inactive
CC1(C)CN=C(Nc2ccc(F)c(F)c2)S1	D1 mod 12.1 | D1 PAM confirm 25280 | D1 no dopamine inactive | Isoprot counter active
CN(CC1COc2ccccc2O1)c1nc(-c2cccnc2)nc2ccccc12 (stereo not drawn)	M1 antag -3.88 | M1 antag conf inactive | mGluR4 antag inactive
CC(=O)Nc1ccc(OC(=O)N(C)C)cc1	none
CCC1(CC)C(=O)NC(=Nc2cccc(C(F)(F)F)c2)NC1=O	none
